Test results reported in PMC4885108 (Journal of medicinal chemistry, 2016).
Like-named read-outs stand apart in the source and are kept apart here.

Legend:
S. oralis ATCC 9811 = settings: ref 22 (Bouley et al.); cited from earlier work
[1] = Compound levels in plasma and uninfected thighs in the neutropenic thigh model; assay type: in vivo, mouse; settings: for levels in plasma / levels in the thighs (uninfected): 24 h after infection (7 h after the last dose)
S. aureus = assay: MBC determination, three strains of S. aureus together; assay type: cell-based
MRSA NRS70 = assay: Mouse neutropenic thigh infection model; assay type: in vivo; settings: thighs harvested at 24 h
S. pyogenes ATCC 49399 = settings: ref 22 (Bouley et al.); cited from earlier work
B. cereus ATCC 13061 = settings: ref 22 (Bouley et al.); cited from earlier work
[2] = test system: B. licheniformis ATCC 12759; settings: ref 22 (Bouley et al.); cited from earlier work
E. faecalis ATCC 29212 = settings: quality control strain; ref 22 (Bouley et al.); cited from earlier work
red blood cells [3] = settings: at 64 μg/mL; ref 22 (Bouley et al.); cited from earlier work
E. faecalis 99 = settings: vancomycin-resistant clinical isolate; ref 22 (Bouley et al.); cited from earlier work
Fast PK studies = assay type: in vivo; settings: mouse, plasma, iv
In short: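 Female ICR mice (n = 2 per time point) got one tail-vein iv injection of 5, 10 or 20 mg/kg in 25% DMSO/65% propylene glycol/10% water. Plasma was precipitated with acetonitrile containing internal standard, then run by UPLC-UV or MRM against 0–50 μg/mL calibration curves. AUC and CL came from noncompartmental analysis.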

red blood cells [4] = assay: Hemolysis assay; assay type: cell-based, human; settings: at 64 μg/mL, Triton-X as positive control
Full PK study = assay type: in vivo, mouse; settings: 10 mg/kg
S. aureus strains = assay: MIC, all S. aureus strains tested; assay type: cell-based; settings: Staphylococcus aureus, read-out: MIC for all S. aureus strains tested
In short: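 CLSI broth microdilution: 2-fold serial compound dilutions in cation-adjusted Mueller–Hinton broth, set up in triplicate. Inoculum 5 × 10^5 CFU/mL.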

[5] = 20 mg/kg subcutaneously every 8 h
[6] = 10 mg/kg, fast PK AUC0–last, mice, single iv dose 10 mg/kg

Q: With `N#Cc1ccc(/C=C/c2nc3ccccc3c(=O)n2-c2cccc(C(=O)O)c2)cc1` [Compound 2, (E)-3-(3-Carboxyphenyl)-2-(4-cyanostyryl)quinazolin-4(3H)-one] as the compound, how does the “MIC S. oralis ATCC 9811” value (S. oralis ATCC 9811) read?
A: The value was over 128 µg/mL.

Q: And the levels in plasma ([1]; 20 mg/kg sc every 8 h)?
A: The levels in plasma was 1130 ± 1070 ng/mL.

Q: What about the “levels in the thighs (uninfected)” value ([1]; 20 mg/kg sc every 8 h) of the same compound?
A: The value was 24 ± 23 ng/mL.

Q: What about the “fold difference between MIC and MBC” value (S. aureus) of the same compound?
A: Its value is over 4 fold.

Q: What about the “lowering of the bacterial load compared to the negative control” value (“lowering … compared to the negative control” below) (MRSA NRS70; [5]) of the same compound?
A: Its value is “not able to achieve statistically significant efficacy”.

Q: And the “MIC S. pyogenes ATCC 49399” value (S. pyogenes ATCC 49399)?
A: The value was over 128 µg/mL.

Q: And the “MIC B. cereus ATCC 13061” value (B. cereus ATCC 13061)?
A: Its value is over 128 µg/mL.

Q: And the “MIC B. licheniformis ATCC 12759” value [2]?
A: The value was over 128 µg/mL.

Q: And the “MIC E. faecalis ATCC 29212” value (E. faecalis ATCC 29212)?
A: The value was over 128 µg/mL.

Q: And the hemolysis (red blood cells [3])?
A: The hemolysis was under 1%.

Q: And the “MIC E. faecalis 99” value (E. faecalis 99)?
A: The value was over 128 µg/mL.

Q: With `O=c1c2ccccc2nc(/C=C/c2ccc(F)cc2)n1-c1cccc(O)c1` [Compound 5, (E)-3-(3-Hydroxyphenyl)-2-(4-fluorostyryl)quinazolin-4(3H)-one] as the compound, how does the clearance (Fast PK studies; 5 mg/kg) read?
A: Its clearance is 11 mL/min/kg.

Q: What about the clearance at 8 h (Fast PK studies; 5 mg/kg) of the same compound?
A: Its clearance at 8 h is 10.7 mL/min/kg.

Q: What about the hemolysis (red blood cells [4]) of the same compound?
A: Its hemolysis is “no significant hemolytic activity”.

Q: Which AUC(0-t) (Fast PK studies; 5 mg/kg) does the source give for `N#Cc1ccc(/C=C/c2nc3ccccc3c(=O)n2-c2cccc(O)c2)cc1` [Compound 15, (E)-3-(3-Hydroxyphenyl)-2-(4-cyanostyryl)quinazolin-4(3H)-one] here?
A: Its AUC(0-t) is 450 ng·h/mL.

Q: And the clearance at 8 h (Fast PK studies; 5 mg/kg)?
A: Its clearance at 8 h is 186 mL/min/kg.

Q: For `C#Cc1ccc(/C=C/c2nc3ccccc3c(=O)n2-c2cccc(C(=O)O)c2)cc1` [Compound 27, (E)-3-(3-Carboxyphenyl)-2-(4-ethynylstyryl)quinazolin-4(3H)-one], which levels in plasma ([1]; 20 mg/kg sc every 8 h) is on record?
A: Its levels in plasma is 2430 ± 1640 ng/mL.

Q: And the “levels in the thighs (uninfected)” value ([1]; 20 mg/kg sc every 8 h)?
A: Its value is 220 ± 170 ng/mL.

Q: What about the “levels in thighs, fold higher than compound 2” value ([1]; 24 h after infection, 20 mg/kg sc every 8 h) of the same compound?
A: The value was 9 fold.

Q: And the “fold difference between MIC and MBC” value (S. aureus)?
A: The value was over 4 fold.

Q: And the “lowering … compared to the negative control” value (MRSA NRS70; [5])?
A: Its value is “statistically significant lowering of the bacterial load”.

Q: And the AUC(0-t) (Full PK study; ICR, mouse, plasma, iv)?
A: The AUC(0-t) was 25700 ng·h/mL.

Q: And the clearance (Full PK study; ICR, mouse, plasma, iv)?
A: Its clearance is 6.4 mL/min/kg.

Q: What about the “volume of distribution (Vd), fold higher than compound 2” value (Full PK study; mice, iv) of the same compound?
A: The value was 10 fold.

Q: And the “Cmax after po administration, fold higher than compound 2” value (Full PK study; mice, po)?
A: The value was 2 fold.

Q: What about the clearance (Fast PK studies; 10 mg/kg) of the same compound?
A: The clearance was 6.4 mL/min/kg.

Q: And the MIC (S. aureus strains)?
A: Its MIC is at most 0.5 µg/mL.

Q: Which clearance at 8 h (Fast PK studies; 20 mg/kg) does the source give for `O=C(O)c1cccc(-n2c(/C=C/c3ccc(F)cc3)nc3ccccc3c2=O)c1` [Compound 30, (E)-3-(3-Carboxyphenyl)-2-(4-fluorostyryl)quinazolin-4(3H)-one] here?
A: Its clearance at 8 h is 7.8 mL/min/kg.

Q: For `CC(=O)Nc1cccc(-n2c(/C=C/c3ccc(F)cc3)nc3ccccc3c2=O)c1` [Compound 42, (E)-3-(3-Acetamidophenyl)-2-(4-fluorostyryl)quinazolin-4(3H)-one], which clearance (Fast PK studies; 10 mg/kg) is on record?
A: Its clearance is 88 mL/min/kg.

Q: And the AUC(0-t) (Fast PK studies; [6])?
A: The AUC(0-t) was 4730 ng·h/mL.

Q: Which results are given for `CS(=O)(=O)Nc1cccc(-n2c(/C=C/c3ccc(F)cc3)nc3ccccc3c2=O)c1` [Compound 43, (E)-3-(3-Methylsulfonamidophenyl)-2-(4-fluorostyryl)-quinazolin-4(3H)-one]?
A: clearance (Fast PK studies; 10 mg/kg): 28 mL/min/kg; AUC(0-t) (Fast PK studies; [6]): 13700 ng·h/mL

Q: For `N#Cc1ccc(/C=C/c2nc3ccccc3c(=O)n2-c2cccc(N)c2)cc1` [Compound 50, (E)-3-(3-Aminophenyl)-2-(4-cyanostyryl)quinazolin-4(3H)-one], which clearance at 8 h (Fast PK studies; 10 mg/kg) is on record?
A: The clearance at 8 h was 25 mL/min/kg.

Q: What about the hemolysis (red blood cells [4]) of the same compound?
A: Its hemolysis is “some hemolysis”.

Q: Which clearance at 8 h (Fast PK studies; 5 mg/kg) does the source give for `CC(=O)Nc1cccc(-n2c(/C=C/c3ccc(C#N)cc3)nc3ccccc3c2=O)c1` [Compound 52, (E)-3-(3-Acetamidophenyl)-2-(4-cyanostyryl)quinazolin-4(3H)-one] here?
A: The clearance at 8 h was 131 mL/min/kg.

Q: Which clearance at 8 h (Fast PK studies; 10 mg/kg) does the source give for `CC(=O)NCc1cccc(-n2c(/C=C/c3ccc(C#N)cc3)nc3ccccc3c2=O)c1` [Compound 53, (E)-3-(3-(Acetamidomethyl)phenyl)-2-(4-cyanostyryl)-quinazolin-4(3H)-one] here?
A: The clearance at 8 h was 35 mL/min/kg.

Q: With `CS(=O)(=O)Nc1cccc(-n2c(/C=C/c3ccc(C#N)cc3)nc3ccccc3c2=O)c1` [Compound 54, (E)-3-(3-Methylsulfonamidophenyl)-2-(4-cyanostyryl)-quinazolin-4(3H)-one] as the compound, how does the clearance at 8 h (Fast PK studies; 5 mg/kg) read?
A: Its clearance at 8 h is 162 mL/min/kg.

Q: For `N#Cc1ccc(/C=C/c2nc3ccccc3c(=O)n2-c2cccc(C(=O)NCCO)c2)cc1` [Compound 57, (E)-3-(3-(2-Hydroxyethyl)carbomylphenyl)-2-(4-cyanostyryl)quinazolin-4(3H)-one], which clearance at 8 h (Fast PK studies; 10 mg/kg) is on record?
A: The clearance at 8 h was 29 mL/min/kg.

Q: Which levels in plasma ([1]; 10 mg/kg sc every 8 h) does the source give for `CC(=O)NC[C@H]1CN(c2ccc(N3CCOCC3)c(F)c2)C(=O)O1` [linezolid, reference compound] here?
A: Its levels in plasma is “not quantifiable”.

Q: What about the “levels in the thighs (uninfected)” value ([1]; 10 mg/kg sc every 8 h) of the same compound?
A: The value was “not quantifiable”.

Q: And the “lowering … compared to the negative control” value (MRSA NRS70; 10 mg/kg subcutaneously every 8 h)?
A: Its value is “statistically significant lowering of the bacterial load”.
